Target: 5-hydroxytryptamine receptor 6 (Homo sapiens, UniProt P50406)
Assay: Antagonist activity at human recombinant 5HT6 receptor expressed in HEK293 cells assessed as inhibition of serotonin-induced cAMP production
Assay type: functional, cell-based
Summary of the method: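 HEK293 cells stably expressing recombinant human 5-HT6R, stimulated with serotonin. cAMP from adenylyl cyclase measured by LANCE. Compounds screened at 5 and 10 μM. IC50 determined for compounds giving more than 50% inhibition of cAMP synthesis at 5 μM.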

5-hydroxytryptamine receptor 6, sequence (P50406 whole entry): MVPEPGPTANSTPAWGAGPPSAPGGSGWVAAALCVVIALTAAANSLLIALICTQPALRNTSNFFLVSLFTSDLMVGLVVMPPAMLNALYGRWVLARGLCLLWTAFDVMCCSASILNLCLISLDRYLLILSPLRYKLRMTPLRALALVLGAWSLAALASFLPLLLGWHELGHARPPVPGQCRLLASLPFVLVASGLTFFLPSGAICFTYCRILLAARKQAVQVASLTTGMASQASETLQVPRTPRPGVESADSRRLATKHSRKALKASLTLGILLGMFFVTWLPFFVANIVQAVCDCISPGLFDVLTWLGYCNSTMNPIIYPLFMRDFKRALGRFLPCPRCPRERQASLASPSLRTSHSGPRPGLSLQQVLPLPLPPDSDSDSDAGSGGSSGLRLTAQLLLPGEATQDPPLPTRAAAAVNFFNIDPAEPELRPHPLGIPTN

| Structure (SMILES) | IC50 [nM] |
| --- | --- |
| Cc1ccc(S(=O)(=O)c2nnn3c2nc(NC2CCCCCC2)c2sccc23)cc1C | 350 |
| Cc1ccc(S(=O)(=O)c2nnn3c2nc(NCc2cccc(Cl)c2)c2sccc23)cc1 | 120 |
| COCCNc1nc2c(S(=O)(=O)c3ccccc3)nnn2c2ccsc12 | 190 |
| Cc1ccc(S(=O)(=O)c2nnn3c2nc(NCCC(C)C)c2sccc23)cc1 | 580 |
| Cc1ccc(S(=O)(=O)c2nnn3c2nc(NC2CCCCC2)c2sccc23)cc1 | 730 |
| O=S(=O)(c1cccc(Cl)c1)c1nnn2c1nc(NC1CCCC1)c1sccc12 | 170 |
| O=S(=O)(c1ccccc1)c1nnn2c1nc(NCCc1ccccc1)c1sccc12 | 1160 |
| COCCNc1nc2c(S(=O)(=O)c3ccc(C)cc3)nnn2c2ccsc12 | 1490 |
| Cc1ccc(C)c(S(=O)(=O)c2nnn3c2nc(NCC2CCCO2)c2sccc23)c1 (centres undefined) | 890 |
| CC(Nc1nc2c(S(=O)(=O)c3cccc(Cl)c3)nnn2c2ccsc12)c1ccccc1 (centres undefined) | 150 |
| Cc1ccc(C)c(S(=O)(=O)c2nnn3c2nc(NC(C)c2ccccc2)c2sccc23)c1 (centres undefined) | 170 |
| Cc1ccc(Nc2nc3c(S(=O)(=O)c4cccc(Cl)c4)nnn3c3ccsc23)cc1 | 1210 |
| Cc1ccc(S(=O)(=O)c2nnn3c2nc(N(C)Cc2ccccc2)c2sccc23)cc1C | 1330 |
| CC1CCCN(c2nc3c(S(=O)(=O)c4ccccc4)nnn3c3ccsc23)C1 (centres undefined) | 2030 |
| CCN(Cc1ccccc1)c1nc2c(S(=O)(=O)c3ccc(Br)cc3)nnn2c2ccsc12 | 580 |
| COc1cccc(Nc2nc3c(S(=O)(=O)c4ccc(C)c(C)c4)nnn3c3ccsc23)c1 | 860 |
| Cc1ccc(S(=O)(=O)c2nnn3c2nc(NCc2ccco2)c2sccc23)cc1C | 770 |
| COCCNc1nc2c(S(=O)(=O)c3ccc(C(C)C)cc3)nnn2c2ccsc12 | > 5000 |
| O=S(=O)(c1cccc(Cl)c1)c1nnn2c1nc(NCc1ccc(F)cc1)c1sccc12 | 480 |
| Cc1ccc(S(=O)(=O)c2nnn3c2nc(NCCC(C)C)c2sccc23)cc1C | 46 |
| Cc1ccc(C)c(Nc2nc3c(S(=O)(=O)c4ccc(Br)cc4)nnn3c3ccsc23)c1 | 2010 |
| Nc1nc2c(S(=O)(=O)c3cccc(Cl)c3)nnn2c2ccsc12 | 690 |
| CCc1ccc(S(=O)(=O)c2nnn3c2nc(Nc2cccc(C)c2)c2sccc23)cc1 | 1750 |
| O=S(=O)(c1ccccc1)c1nnn2c1nc(Nc1cccc(C(F)(F)F)c1)c1sccc12 | 820 |
| COc1ccccc1CNc1nc2c(S(=O)(=O)c3ccc(C)cc3)nnn2c2ccsc12 | 580 |

| Structure (SMILES) | IC50 [nM] |
| --- | --- |
| COCCNc1nc2c(S(=O)(=O)c3ccc(C)c(C)c3)nnn2c2ccsc12 | 1570 |
| Cc1ccc(C)c(S(=O)(=O)c2nnn3c2nc(NCCC(C)C)c2sccc23)c1 | 860 |
| CCCCNc1nc2c(S(=O)(=O)c3ccccc3)nnn2c2ccsc12 | 69 |
| CC(C)Nc1nc2c(S(=O)(=O)c3cccc(Cl)c3)nnn2c2ccsc12 | 470 |
| NC(=O)C1CCN(c2nc3c(S(=O)(=O)c4ccccc4)nnn3c3ccsc23)CC1 | 1990 |
| O=S(=O)(c1ccc(Cl)cc1)c1nnn2c1nc(NCc1ccco1)c1sccc12 | 410 |
| Cc1ccc(Nc2nc3c(S(=O)(=O)c4ccc(C(C)C)cc4)nnn3c3ccsc23)cc1C | 1110 |
| CC(Nc1nc2c(S(=O)(=O)c3ccccc3)nnn2c2ccsc12)c1ccccc1 (centres undefined) | 37 |
| CN(C)CCN(C)c1nc2c(S(=O)(=O)c3cccc(Cl)c3)nnn2c2ccsc12 | 780 |
| Cc1ccc(S(=O)(=O)c2nnn3c2nc(NCC2CCCO2)c2sccc23)cc1 (centres undefined) | 250 |
| COCCCNc1nc2c(S(=O)(=O)c3cccc(Cl)c3)nnn2c2ccsc12 | 150 |
| CCCCNc1nc2c(S(=O)(=O)c3cccc(Cl)c3)nnn2c2ccsc12 | 60 |
| Cc1ccc(C)c(S(=O)(=O)c2nnn3c2nc(NCc2cccs2)c2sccc23)c1 | 710 |
| CC1CCN(c2nc3c(S(=O)(=O)c4cccc(Cl)c4)nnn3c3ccsc23)CC1 | 1120 |
| Cc1ccc(S(=O)(=O)c2nnn3c2nc(NC(C)C)c2sccc23)cc1C | 750 |
| CCc1ccc(S(=O)(=O)c2nnn3c2nc(NCCC(C)C)c2sccc23)cc1 | > 5000 |
| Cc1ccc(S(=O)(=O)c2nnn3c2nc(NC(C)c2ccccc2)c2sccc23)cc1 (centres undefined) | 180 |
| CC1CCCN(c2nc3c(S(=O)(=O)c4cccc(Cl)c4)nnn3c3ccsc23)C1 (centres undefined) | 2000 |
| COCCCNc1nc2c(S(=O)(=O)c3ccc(C)c(C)c3)nnn2c2ccsc12 | 2380 |
| Cc1ccc(S(=O)(=O)c2nnn3c2nc(NCc2cccs2)c2sccc23)cc1 | 220 |
| O=S(=O)(c1ccccc1)c1nnn2c1nc(Nc1nc3ccccc3s1)c1sccc12 | > 5000 |
| O=S(=O)(c1cccc(Cl)c1)c1nnn2c1nc(NCc1ccco1)c1sccc12 | 190 |
| Cc1ccc(S(=O)(=O)c2nnn3c2nc(NCc2ccc4c(c2)OCO4)c2sccc23)cc1 | 1250 |
| O=S(=O)(c1cccc(Cl)c1)c1nnn2c1nc(NCc1cccs1)c1sccc12 | 150 |
| COc1cccc(CNc2nc3c(S(=O)(=O)c4ccccc4)nnn3c3ccsc23)c1 | 1370 |

| Structure (SMILES) | IC50 [nM] |
| --- | --- |
| COc1ccccc1CNc1nc2c(S(=O)(=O)c3ccc(Cl)cc3)nnn2c2ccsc12 | 1150 |
| CC(Nc1nc2c(S(=O)(=O)c3ccc(Br)cc3)nnn2c2ccsc12)c1ccccc1 (centres undefined) | 540 |
| CC(Nc1nc2c(S(=O)(=O)c3ccc(Cl)cc3)nnn2c2ccsc12)c1ccccc1 (centres undefined) | 280 |
| Cc1ccc(S(=O)(=O)c2nnn3c2nc(NC(C)Cc2ccccc2)c2sccc23)cc1C (centres undefined) | 680 |
| CCN(Cc1ccccc1)c1nc2c(S(=O)(=O)c3cc(C)ccc3C)nnn2c2ccsc12 | 1100 |
| CN(Cc1ccccc1)c1nc2c(S(=O)(=O)c3ccc(Br)cc3)nnn2c2ccsc12 | 1950 |
| Cc1ccc(C)c(S(=O)(=O)c2nnn3c2nc(NCCCc2ccccc2)c2sccc23)c1 | 1220 |
| CCN(Cc1ccccc1)c1nc2c(S(=O)(=O)c3cccc(Cl)c3)nnn2c2ccsc12 | 540 |
| COCCCNc1nc2c(S(=O)(=O)c3ccc(Br)cc3)nnn2c2ccsc12 | > 5000 |
| COc1cccc(CNc2nc3c(S(=O)(=O)c4ccc(C)cc4)nnn3c3ccsc23)c1 | 2210 |
| CC(C)c1ccc(S(=O)(=O)c2nnn3c2nc(NCc2ccccc2Cl)c2sccc23)cc1 | 1830 |
| CC(C)CCNc1nc2c(S(=O)(=O)c3ccc(C(C)C)cc3)nnn2c2ccsc12 | > 5000 |
| Cc1ccc(S(=O)(=O)c2nnn3c2nc(NC2CCCCC2)c2sccc23)cc1C | 820 |
| CCCCNc1nc2c(S(=O)(=O)c3ccc(C(C)C)cc3)nnn2c2ccsc12 | > 5000 |
| Cc1ccc(S(=O)(=O)c2nnn3c2nc(Nc2cccc(C)c2C)c2sccc23)cc1 | 590 |
| COCCNc1nc2c(S(=O)(=O)c3cc(C)ccc3C)nnn2c2ccsc12 | 860 |
| Cc1ccc(S(=O)(=O)c2nnn3c2nc(NCc2ccc(F)cc2)c2sccc23)cc1C | 520 |
| COc1ccccc1CNc1nc2c(S(=O)(=O)c3ccc(C)c(C)c3)nnn2c2ccsc12 | 470 |
| COCCCNc1nc2c(S(=O)(=O)c3cc(C)ccc3C)nnn2c2ccsc12 | 1290 |
| O=S(=O)(c1cccc(Cl)c1)c1nnn2c1nc(N1CCCCCC1)c1sccc12 | 1540 |
| Cc1ccc(S(=O)(=O)c2nnn3c2nc(NC2CCCCCC2)c2sccc23)cc1 | 790 |
| Cc1ccc(Nc2nc3c(S(=O)(=O)c4ccc(Br)cc4)nnn3c3ccsc23)cc1C | 1350 |
| COCCNc1nc2c(S(=O)(=O)c3cccc(Cl)c3)nnn2c2ccsc12 | 110 |
| Cc1ccc(C)c(S(=O)(=O)c2nnn3c2nc(N2CCC(C)CC2)c2sccc23)c1 | 1990 |
| CC(C)Nc1nc2c(S(=O)(=O)c3ccc(Cl)cc3)nnn2c2ccsc12 | 1200 |

| Structure (SMILES) | IC50 [nM] |
| --- | --- |
| Cc1ccc(S(=O)(=O)c2nnn3c2nc(NCc2ccco2)c2sccc23)cc1 | 500 |
| O=S(=O)(c1ccccc1)c1nnn2c1nc(Nc1ccccc1)c1sccc12 | 5000 |
| O=S(=O)(c1cccc(Cl)c1)c1nnn2c1nc(Nc1ccccc1)c1sccc12 | 920 |
| COc1ccccc1CNc1nc2c(S(=O)(=O)c3cccc(Cl)c3)nnn2c2ccsc12 | 780 |
| O=S(=O)(c1ccc(Cl)cc1)c1nnn2c1nc(NCC1CCCO1)c1sccc12 (centres undefined) | 480 |
| O=S(=O)(c1cccc(Cl)c1)c1nnn2c1nc(NC1CCCCC1)c1sccc12 | 69 |
| CCN(Cc1ccccc1)c1nc2c(S(=O)(=O)c3ccc(Cl)cc3)nnn2c2ccsc12 | 570 |
| O=S(=O)(c1ccccc1)c1nnn2c1nc(NCc1ccc3c(c1)OCO3)c1sccc12 | 290 |
| Cc1cccc(Nc2nc3c(S(=O)(=O)c4ccc(C(C)C)cc4)nnn3c3ccsc23)c1 | 590 |
| Cc1ccc(C)c(S(=O)(=O)c2nnn3c2nc(N2CCCCC2)c2sccc23)c1 | 1520 |
| O=S(=O)(c1ccccc1)c1nnn2c1nc(NCc1ccc(F)cc1)c1sccc12 | 690 |
| O=S(=O)(c1ccc(Br)cc1)c1nnn2c1nc(NCC1CCCO1)c1sccc12 (centres undefined) | 1620 |
| Cc1ccc(C)c(S(=O)(=O)c2nnn3c2nc(N(C)Cc2ccccc2)c2sccc23)c1 | 1480 |
| Nc1nc2c(S(=O)(=O)c3ccc(Br)cc3)nnn2c2ccsc12 | 610 |
| CCN(CC)c1nc2c(S(=O)(=O)c3cccc(Cl)c3)nnn2c2ccsc12 | 1220 |
| Cc1ccc(S(=O)(=O)c2nnn3c2nc(NC2CCCC2)c2sccc23)cc1 | 2030 |
| CCN(Cc1ccccc1)c1nc2c(S(=O)(=O)c3ccc(C)cc3)nnn2c2ccsc12 | 300 |
| Cc1cccc(Nc2nc3c(S(=O)(=O)c4ccc(Cl)cc4)nnn3c3ccsc23)c1C | 800 |
| O=S(=O)(c1ccccc1)c1nnn2c1nc(Nc1ccc(F)cc1)c1sccc12 | 600 |
| CCc1ccc(S(=O)(=O)c2nnn3c2nc(N(CC)CC)c2sccc23)cc1 | 1900 |
| O=S(=O)(c1cccc(Cl)c1)c1nnn2c1nc(NCC1CCCO1)c1sccc12 (centres undefined) | 29 |
| COCCNc1nc2c(S(=O)(=O)c3ccc(Cl)cc3)nnn2c2ccsc12 | 2170 |
| CC(Cc1ccccc1)Nc1nc2c(S(=O)(=O)c3ccccc3)nnn2c2ccsc12 (centres undefined) | 1080 |
| O=S(=O)(c1cccc(Cl)c1)c1nnn2c1nc(NCCc1ccccc1)c1sccc12 | 820 |

Reference: ChEMBL document CHEMBL1177669, “Synthesis and biological study of 3-(phenylsulfonyl)thieno[2,3-e][1,2,3]triazolo[1,5-a]pyrimidines as potent and selective serotonin 5-HT6 receptor antagonists” (Bioorg Med Chem, 2010)
